pEC50: −log10 of the molar value. No end group written: not given here.
Biological target: T1, CKR-1 (Caenorhabditis elegans, UniProt P91487)
T1 sequence (P91487 1-421): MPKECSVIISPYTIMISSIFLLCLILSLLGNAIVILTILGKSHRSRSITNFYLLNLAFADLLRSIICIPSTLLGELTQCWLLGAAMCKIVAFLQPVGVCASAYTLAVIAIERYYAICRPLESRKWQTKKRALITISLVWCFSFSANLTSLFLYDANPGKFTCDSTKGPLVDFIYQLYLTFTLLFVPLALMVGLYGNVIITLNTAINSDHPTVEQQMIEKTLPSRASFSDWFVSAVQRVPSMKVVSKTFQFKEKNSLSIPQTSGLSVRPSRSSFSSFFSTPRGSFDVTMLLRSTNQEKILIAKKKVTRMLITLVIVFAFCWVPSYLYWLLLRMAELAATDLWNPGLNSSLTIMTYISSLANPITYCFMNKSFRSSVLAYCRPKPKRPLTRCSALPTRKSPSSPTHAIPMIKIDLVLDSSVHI
Format: cell-based, C. elegans
How it was run: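 CKR-1 cDNA cloned into pGH19, and 50 ng sense cRNA injected per oocyte. Oocytes kept 2-3 days at 18°C in ND96. TEVC at -80 mV with 3 M KCl electrodes. Perfusion switched from ND96 to high-K+ bath (96 mM KCl, pH 7.3) to read […] Ca2+-gated Cl- currents evoked by synthetic peptide. Washout in high-K+, then ND96.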

Substance: DYRPLQF-NH2 [NLP-12a]
- pEC50: 7.58
- EC50 of NLP-12a relative to NLP-18a (ratio of EC50 values, X. laevis oocytes expressing CKR-1): approximately twice that of NLP-18a

Source: article PMC10952047 (iScience, 2024)
